Where “and” joins values, the source holds several entries; their conditions need not be identical. Equal values may be shown once. Entries after “also recorded” stand apart in the source; their conditions may differ.
Assays:
[1] = DPPH radical scavenging assay; assay type: biochemical; conditions: read-out: IC50, DPPH radical scavenging; data not shown
NF-κB = assay type: cell-based, human; conditions: MIAPaCa-2 cells, EMSA
BxPC-3 cells = assay: PGE2 immunoassay in conditioned medium of BxPC-3 cells; assay type: cell-based, human; conditions: 1 or 4 μM, 24 h, vs untreated control
MIAPaCa-2 cells = assay: PGE2 immunoassay in conditioned medium of MIAPaCa-2 cells; assay type: cell-based, human; conditions: 1 or 4 μM, 24 h, vs untreated control
[2] = Serum pharmacokinetics in mice after single intragastric dose; assay type: in vivo
How it was run: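 Female ICR-SCID mice, 7–8 weeks old, 18 per compound, got a single oral 250 mg/kg dose in sesame oil by intragastric tube. Two mice were killed at 0–24 h (nine time points). Cardiac blood was clotted and serum stored at −80°C, then ethyl acetate-extracted with zileuton internal standard and assayed by LC-MS/MS. Cmax was read from the curve. AUClast used linear (rising) and log (falling) trapezoids in non-compartmental analysis. Values are means of two mice.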

[3] = Pancreas pharmacokinetics in mice after single intragastric dose; assay type: in vivo
How it was run: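 Female ICR-SCID mice, 7–8 weeks old, 18 per compound, got a single 250 mg/kg dose in sesame oil by intragastric intubation. Two mice were killed at 0, 1, 2, 4, 6, 8, 12, 16 and 24 h. Pancreas was PBS-washed, blotted, weighed, frozen at −80°C, then homogenized in 5 volumes ice-cold 0.9% saline. Homogenate was ethyl acetate-extracted with zileuton internal standard and assayed by LC-MS/MS. Values are means of two mice.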

[4] = serum, oral 1 g/kg body weight, mouse; cited from earlier work
Water solubility = assay type: physicochemical; conditions: data not shown
[5] = tested on: COX-2 positive BxPC-3 pancreatic cancer cells; conditions: BxPC-3 cells, MTT assay; cited from earlier work
[6] = female, ICR-SCID, mouse, po, 250 mg/kg
[7] = single intragastric 250 mg/kg, mice, mean from two mice
[8] = female, ICR-SCID, mouse, pancreas, po, 250 mg/kg
[9] = pancreas, single intragastric 250 mg/kg, mice, mean from two mice

## COc1cc(/C=C/C(=O)CC(=O)/C=C/c2ccc(O)c(OC)c2)ccc1O [Curcumin, diferuloylmethane, reference compound]
[1]
  IC50: 35 µM
NF-κB
  NF-κB DNA-binding activity: caused down-regulation of NF-κB
BxPC-3 cells
  PGE2 level in conditioned medium: such results were not found; also recorded: no significant change
MIAPaCa-2 cells
  PGE2 level in conditioned medium: significant decrease; also recorded: substantial reduction
[2]; [6]
  Cmax: 220 ng/mL
  Tmax: 1 h
[2]; [7]
  Tlast: 8 h and 8.0 h
[3]; [8]
  Cmax: 2150 ng/g
  Tmax: 1 h
[3]; [9]
  AUClast: 3.46 µg·h/g
  Tlast: 16.0 h
[4]
  Time of Cmax: 1 h

## COc1cc(/C=C/C(=O)C(=Cc2ccc(F)c(F)c2)C(=O)/C=C/c2ccc(O)c(OC)c2)ccc1O [CDF]
[1]
  IC50: 0.05 µM
NF-κB
  NF-κB DNA-binding activity: the effect was more pronounced with a low concentration of CDF
BxPC-3 cells
  PGE2 level in conditioned medium: significant decrease; also recorded: significant reduction
MIAPaCa-2 cells
  PGE2 level in conditioned medium: significant decrease; also recorded: substantial reduction
[2]; oral 250 mg/kg, mice
  Systemic drug level (serum AUClast) relative to Curcumin: 2.7 fold
[2]; [7]
  AUClast: 1.22 µg·h/mL
  Clast: 0.04 µg/mL
  Cmax: 210 ng/mL
  Tlast: 16.0 h
  Tmax: 8.0 h
[3]; at 8 h, oral 250 mg/kg, mice
  Cmax in pancreas relative to serum: 44.5 fold
[3]; pancreas, oral 250 mg/kg, mice
  Cmax in pancreas relative to Curcumin: 4.3 fold
[3]; pancreas, oral 250 mg/kg, mice, 250 mg/kg
  AUClast (concentration) in pancreas relative to Curcumin: 10 fold and 10.6 fold
[3]; [9]
  AUClast: 36.56 µg·h/g
  Clast: 0.04 µg/g
  Cmax: 9350 ng/g
  Tlast: 12.0 h
  Tmax: 8.0 h
Water solubility
  Water solubility relative to Curcumin: 8.4 fold
[5]
  IC50, anti-proliferative activity: low IC50 value
